Bioassay records as filed in PubChem.
The list is not random: actives were taken first. Their share in the collection is about 2.1%.
GSK3 alpha inh – human GSK-3 alpha kinase inhibition; inhibition, % at 10 µM; P49840; ADP-Glo luminescence, 60 min; 0.1% of 320,000 active;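 active means more than half of replicates show inhibition above 20%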;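 further: GST-tagged GSK-3 alpha with peptide substrate and 25 µM ATP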
STK33 kinase inh – inhibitors of human STK33 kinase; Q9BYT3; purified STK33, MBP phosphorylation, ADP-Glo luminescence; inhibition, % at 10 µM; 0.073% of 320,000 active;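 active means inhibition at or above 25%, using the most active replicate where run in duplicate; inactive means inhibition below 25%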
MEKK2 mut-MEK5 – signal of MEK5 binding to mutant human MEKK2 PB1 domain | 0.35% of 290,000 active | bead flow cytometry, Alexa488-MEK5 binding to MEKK2 mutant | AID 1530 | percent response, % at 10 µM; in the data active means percent response above about 24%, passing the limit was not always enough
MEKK2 WT-MEK5 – raises or lowers MEK5 binding to wildtype human MEKK2 PB1 domain; Q9Y2U5; bead flow cytometry, Alexa488-MEK5 binding to MEKK2 WT; actives lie on both sides; binding response (% of control), % at 10 µM; 1.1% of 290,000 active; AID 1531; in the data active means binding response below about 67% or above about 130%
GSK3B inh – human GSK3beta kinase inhibition. P49841. GST-GSK3beta kinase, ADP-Glo luminescence, 60 min; stronger effect = lower value. activity score (negative = inhibition), % at 10 µM. 0.038% of 300,000 active. AID 2097;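 active means more than half of replicate wells score below -50%, meaning over 50% inhibition versus plate controls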
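Test system: GST-fused GSK3beta enzyme, cell-free | Quantity: 1.6 ng GST-GSK3beta enzyme per well | Reagent: 25 µM ATP with peptide substrate | Schedule: 60 min enzyme reaction, room temperature | Signal: Luminescent ADP-Glo measurement of ADP formed | Read-out basis: Score relative to plate controls | Control set: DMSO and 20 µM GW8510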
MEKK3 PB1 HTS – modulators (inhibitors or enhancers) of MEK5 binding to human MEKK3 PB1 domain | Q99759 | bead-based flow cytometry, Alexa488-MEK5 binding to MEKK3; actives lie on both sides; 0 = blocked by unlabeled MEK5, 100 = vehicle | binding response (% of control), % at 10 µM | 1.4% of 290,000 active | AID 1529;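 active means binding response more than 3 SD above or below the average of its plate-row segment, actives on both sides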;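 further: Alexa488 bead fluorescence after subtracting the streptavidin-only scavenger bead signal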
Target sequence (Q99759 whole entry, looked up, the tested form may be a part): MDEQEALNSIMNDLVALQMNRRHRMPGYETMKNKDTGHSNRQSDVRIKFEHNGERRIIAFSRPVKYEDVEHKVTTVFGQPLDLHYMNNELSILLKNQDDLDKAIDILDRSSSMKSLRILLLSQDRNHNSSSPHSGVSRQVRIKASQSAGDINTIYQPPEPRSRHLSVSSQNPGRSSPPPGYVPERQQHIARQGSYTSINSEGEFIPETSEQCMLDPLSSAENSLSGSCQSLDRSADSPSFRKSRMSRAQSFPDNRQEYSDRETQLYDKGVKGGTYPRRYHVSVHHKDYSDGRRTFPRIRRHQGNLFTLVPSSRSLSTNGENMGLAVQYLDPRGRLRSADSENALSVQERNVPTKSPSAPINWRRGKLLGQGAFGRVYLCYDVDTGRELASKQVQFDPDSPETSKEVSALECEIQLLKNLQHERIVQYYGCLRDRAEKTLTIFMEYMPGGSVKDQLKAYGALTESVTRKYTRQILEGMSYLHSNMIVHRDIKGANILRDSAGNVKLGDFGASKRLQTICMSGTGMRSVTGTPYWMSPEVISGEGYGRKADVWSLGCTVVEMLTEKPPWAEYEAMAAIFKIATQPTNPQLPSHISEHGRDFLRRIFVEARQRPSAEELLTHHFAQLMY
MEKK2wt confirm – raises or lowers MEK5 binding to wildtype human MEKK2, retest | shares compounds with MEKK3 PB1 HTS | 2.4% of 5,900 active | bead flow cytometry, Alexa488-MEK5 binding to MEKK2 WT; actives lie on both sides | AID 1892 | binding response (% of control), % at 10 µM; in the data active means binding response below about 16% or above about 210%; inactive means in between
MEKK2mut-MEK5 – signal of MEK5 binding to mutant human MEKK2, retest; bead flow cytometry, Alexa488-MEK5 binding to MEKK2 mutant; 2% of 5,900 active; shares compounds with MEKK3 PB1 HTS; percent response, % at 10 µM; in the data active means percent response mostly above about 71%, no sharp cut-off; inactive means mostly below about 38%;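 further: higher means compound restores mutant binding toward wildtype level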
MEKK3 confirm – MEKK3-MEK5 PB1 inhibition, single concentration confirmation. 1.8% of 5,900 active. bead flow cytometry, Alexa488-MEK5 binding to MEKK3; stronger effect = lower value. AID 1894. binding response (% of control), % at 10 µM. shares compounds with MEKK3 PB1 HTS;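 active means binding response below 72% of control, or above a set upper limit, though filed actives all read lower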
Large screens that a line does not name were inactive (follow-up assays come after a bar, where shown); ! = not confirmed by another sample; [ ] = another dose, or the depositor's remark.

Cc1nc(NCCOc2ccccc2)sc1C(=O)Nc1ccccc1	none
O=C(NC1CCCCC1)C1CC(=O)N(c2ccccc2)C1 (stereo not given)	none
COCCN(C(=O)CCCc1nc2ccccc2s1)c1c(N)n(CC(C)C)c(=O)[nH]c1=O	none (no result: MEKK2 mut-MEK5, MEKK2 WT-MEK5, GSK3B inh, MEKK3 PB1 HTS)
CC(=O)OCC1=C(C(=O)O)N2C(=O)C(NC(=O)c3ccc(F)cc3)C2SC1 (stereo not given)	MEKK3 PB1 HTS 139 | MEKK2wt confirm inactive | MEKK2mut-MEK5 inactive | MEKK3 confirm inactive
Cc1ccc(-n2cc(CNCC3CC(=O)N(C4CC4)C3)c(-c3cccc(C)c3)n2)cc1 (stereo not given)	MEKK2 WT-MEK5 143 | MEKK2wt confirm inactive | MEKK2mut-MEK5 inactive | MEKK3 confirm inactive
CCOc1ccc(S(=O)(=O)N(CC(=O)N2CCC(C(N)=O)CC2)c2ccc(F)cc2)cc1	none
COc1ccc(NC(=O)c2sc3nc(Cc4ccccc4)cc(C(F)(F)F)c3c2N)cc1OC	MEKK3 PB1 HTS 159.0 | MEKK2wt confirm inactive | MEKK2mut-MEK5 inactive | MEKK3 confirm 35.0
Cc1ccc2c(c1)c(C)c(C)n2CC(O)Cn1nnc2ccccc21 (stereo not given)	none
O=C(/C=C/c1c[nH]c2ccccc12)c1ccccc1	MEKK3 PB1 HTS 136.0 | MEKK2wt confirm inactive | MEKK2mut-MEK5 inactive | MEKK3 confirm inactive
CCC(=O)Nc1cccc(C2=NOC3(C2)C[C@H](C(N)=O)N(C(=O)CC#N)C3)c1 (stereo not given in full)	MEKK3 PB1 HTS 78[inhibitor] | MEKK2wt confirm inactive | MEKK2mut-MEK5 inactive | MEKK3 confirm inactive
Cc1nn2c(NCCCN(C)C)c3c(nc2c1-c1ccccc1)CCC3	MEKK2 mut-MEK5 34.0, MEKK2 WT-MEK5 173.0 | MEKK2wt confirm inactive | MEKK2mut-MEK5 inactive | MEKK3 confirm inactive
Cc1ccc(-n2nnc3c(=O)n(Cc4ccccn4)cnc32)cc1C	MEKK2 mut-MEK5 175 | MEKK2wt confirm inactive | MEKK2mut-MEK5 inactive | MEKK3 confirm inactive
Cc1cc(C)cc(NC(=S)NCc2cccnc2)c1	MEKK3 PB1 HTS 142.0 | MEKK2wt confirm inactive | MEKK2mut-MEK5 inactive | MEKK3 confirm inactive
CN(CC(=O)Nc1ccc(F)cc1)C(=O)CN1C(=O)NC2(CCCc3ccccc32)C1=O (stereo not given)	none
O=C(CSc1nc2c(c(=O)n1-c1ccc(F)cc1)SCC2)NCc1ccco1	MEKK3 PB1 HTS 124.0 (no result: GSK3B inh) | MEKK2wt confirm inactive | MEKK2mut-MEK5 inactive | MEKK3 confirm inactive
CC(OC(=O)CCc1ccccc1)C(=O)Nc1ccc(Cl)cn1 (stereo not given)	none (no result: MEKK2 mut-MEK5, MEKK2 WT-MEK5, MEKK3 PB1 HTS)
COc1ccc(S(=O)(=O)N2CCOCC2)cc1NC(=O)C1COc2ccccc2O1 (stereo not given)	none (no result: MEKK2 mut-MEK5, MEKK2 WT-MEK5, MEKK3 PB1 HTS)
Cc1nn(C)cc1CN1CCCC(C(=O)c2ccc(-c3ccccc3)c(F)c2)C1 (stereo not given)	MEKK2 WT-MEK5 147 | MEKK2wt confirm inactive | MEKK2mut-MEK5 inactive | MEKK3 confirm inactive
CSc1ccc(CN(C)CC(=O)Nc2ccccc2Br)cc1	MEKK3 PB1 HTS 132 | MEKK2wt confirm inactive | MEKK2mut-MEK5 inactive | MEKK3 confirm inactive
C=CCOc1ccc(CN(C)C(=O)C2CCCO2)cc1 (stereo not given)	none
Cn1c(O)c(N=NC(=O)c2cc(-c3cccs3)nc3ccccc23)c2ccccc21	MEKK3 PB1 HTS 130 | MEKK2wt confirm inactive | MEKK2mut-MEK5 inactive | MEKK3 confirm inactive
Cc1cccc(C)c1OCC(=O)OCC(=O)Nc1ccc(Cl)cn1	none (no result: MEKK2 mut-MEK5, MEKK2 WT-MEK5, GSK3B inh, MEKK3 PB1 HTS)
Cc1ccc(NC(=O)CCn2nc(C)cc2C)cc1	MEKK2 WT-MEK5 139.0, MEKK3 PB1 HTS 142.0 | MEKK2wt confirm inactive | MEKK2mut-MEK5 inactive | MEKK3 confirm inactive
CCOC(=O)C1CCCCN1C(=O)CCc1nnc(-c2ccc3c(c2)OCO3)o1 (stereo not given)	none
Cc1ccc(C2=N/C(=C/c3cccs3)C(=O)N2Nc2ccccc2)cc1	MEKK2 WT-MEK5 52[inhibitor] | MEKK2wt confirm inactive | MEKK2mut-MEK5 inactive | MEKK3 confirm inactive
COc1ccc(-c2cc(=O)c3c(OC)c(OC)c(OC)c(OC)c3o2)cc1OC	MEKK3 PB1 HTS 68![inhibitor] | MEKK2wt confirm inactive | MEKK2mut-MEK5 inactive | MEKK3 confirm inactive
O=C(O)CN1C(=O)C2(OCCCO2)c2ccccc21	MEKK2 WT-MEK5 2.0[inhibitor], MEKK3 PB1 HTS 2.0[inhibitor] | MEKK2wt confirm inactive | MEKK2mut-MEK5 inactive | MEKK3 confirm inactive
Cc1cc(=O)oc(C)c1C(=O)NC1CCCCCCC1	none
CCCCCCn1c(N2CCC(C(N)=O)CC2)nc2c1c(=O)n(C)c(=O)n2C	MEKK2 WT-MEK5 2.0[inhibitor], MEKK3 PB1 HTS 2.0[inhibitor] | MEKK2wt confirm inactive | MEKK2mut-MEK5 inactive | MEKK3 confirm inactive
